Assay results taken from ChEMBL document CHEMBL3407337, “Molecular design, synthesis and biological research of novel pyridyl acridones as potent DNA-binding and apoptosis-inducing agents” (Eur J Med Chem, 2015).
Calls of active or inactive are those of the source. The rule behind the calls is not given here.

How the values were obtained:
K562 [1] = assay: Induction of apoptosis in human K562 cells assessed as early apoptotic cells at 1 uM after 48 hrs by annexin V/PI staining based flow cytometry (reference value: 3.89 %); type: functional
K562 [2] = assay: Induction of apoptosis in human K562 cells assessed as late apoptotic cells at 1 uM after 48 hrs by annexin V/PI staining based flow cytometry (reference value: 0.26 %); type: functional
K562 [3] = assay: Induction of apoptosis in human K562 cells assessed as late apoptotic cells at 2.5 uM after 48 hrs by annexin V/PI staining based flow cytometry (reference value: 0.26 %); type: functional
K562 [4] = assay: Induction of apoptosis in human K562 cells after 48 hrs by annexin V/PI staining based flow cytometry; type: functional, cell-based
K562 [5] = assay: Induction of apoptosis in human K562 cells assessed as cleavage of caspase-9 at 1 uM after 36 hrs by Western blot analysis; type: functional, cell-based
Procedure, shortened: (§1)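 K562 cells in 6 cm dishes treated 36 h at various concentrations. Cells lysed on ice for 0.5 h and spun at 20,000 g. Protein measured by BCA. Lysates run on 12% SDS-PAGE and transferred to PVDF. Membranes blocked in 5% milk and probed overnight at 4 °C with primary antibody against cleaved caspase-9, -7, -3, cleaved PARP or Bcl-XL.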

K562 [6] = assay: Induction of apoptosis in human K562 cells assessed as cleavage of caspase-7 at 1 uM after 36 hrs by Western blot analysis; type: functional, cell-based; procedure, shortened: as §1
K562 [7] = assay: Induction of apoptosis in human K562 cells assessed as reduction in Bcl-XL protein expression at 1 uM after 36 hrs by Western blot analysis; type: functional, cell-based; procedure, shortened: as §1
K562 [8] = assay: Induction of apoptosis in human K562 cells assessed as loss of mitochondrial membrane potential at 1 uM after 24 hrs by JC-1 staining based fluorescence microscopy; type: functional, cell-based
Procedure, shortened: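 K562 cells exposed to 1 μM for 24 h. Stained with a JC-1 kit and viewed by fluorescence microscopy (red aggregates versus green monomers). Untreated cells served as blank; CCCP at 10 μM as positive control.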

K562 [9] = assay: Antiproliferative activity against human K562 cells after 48 hrs by MTT assay; type: functional, cell-based; conditions: K562, 48 h
Procedure, shortened: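 K562 suspension cells in RPMI-1640 with 10% FBS, 37 °C, 5% CO2. Seeded at 1.5×10^4 cells/well, exposed 48 h to final 50, 25, 10, 1 and 0.1 μM. MTT (5 mg/mL) added for 4 h at 37 °C. IC50 from the dose series.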

NCI-H520 = assay: Antiproliferative activity against human NCI-H520 cells after 48 hrs by MTT assay; type: functional, cell-based; conditions: NCI-H520, 48 h
Procedure, shortened: (§2)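 Adherent lines seeded at 6×10^3 cells/well and allowed 12 h attachment. Media: NCI-H520 and HeLa RPMI-1640; HepG2, MCF-7, CNE-2, A375, A172 and U118-MG DMEM; U251 MEM-EBSS; all with 10% FBS, 37 °C, 5% CO2. Dosed 48 h at final 50, 25, 10, 1 and 0.1 μM. MTT 4 h, formazan dissolved in DMSO, A490. IC50 from the dose series.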

A-375 = assay: Antiproliferative activity against human A375 cells after 48 hrs by MTT assay; type: functional, cell-based; conditions: A-375, 48 h; procedure, shortened: as §2
[10] = Antiproliferative activity against human A172 cells after 48 hrs by MTT assay; type: functional, cell-based; conditions: A 172, 48 h; procedure, shortened: as §2
[11] = Antiproliferative activity against human U118MG cells after 48 hrs by MTT assay; type: functional, cell-based; conditions: U-118-MG; procedure, shortened: as §2
HepG2 = assay: Antiproliferative activity against human HepG2 cells after 48 hrs by MTT assay; type: functional, cell-based; conditions: HepG2, 48 h; procedure, shortened: as §2
MCF7 = assay: Antiproliferative activity against human MCF7 cells after 48 hrs by MTT assay; type: functional, cell-based; conditions: MCF7, 48 h; procedure, shortened: as §2
Calf thymus DNA = assay: Binding affinity to calf thymus DNA at 10 uM after 5 mins by UV-vis spectroscopy; type: nucleic-acid assay; conditions: Bos taurus
Procedure, shortened: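 Compound in 5 mM Tris-HCl, 50 mM NaCl, pH 7.2, titrated with ct DNA at 0–30 μM (bp). Incubated 5 min before reading. Absorbance at 425 nm followed. Kb taken as slope/intercept of [DNA]/(εa−εf) versus [DNA]. ct DNA quantified with ε260 6600 M⁻¹cm⁻¹.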

[12] = biological target: T1, DNA topoisomerase 1 (Homo sapiens) (UniProt P11387); assay: Inhibition of recombinant human Topo1-mediated relation of supercoiled pBR322 DNA at 50 uM after 30 mins by agarose gel electrophoresis
T1 sequence (whole entry): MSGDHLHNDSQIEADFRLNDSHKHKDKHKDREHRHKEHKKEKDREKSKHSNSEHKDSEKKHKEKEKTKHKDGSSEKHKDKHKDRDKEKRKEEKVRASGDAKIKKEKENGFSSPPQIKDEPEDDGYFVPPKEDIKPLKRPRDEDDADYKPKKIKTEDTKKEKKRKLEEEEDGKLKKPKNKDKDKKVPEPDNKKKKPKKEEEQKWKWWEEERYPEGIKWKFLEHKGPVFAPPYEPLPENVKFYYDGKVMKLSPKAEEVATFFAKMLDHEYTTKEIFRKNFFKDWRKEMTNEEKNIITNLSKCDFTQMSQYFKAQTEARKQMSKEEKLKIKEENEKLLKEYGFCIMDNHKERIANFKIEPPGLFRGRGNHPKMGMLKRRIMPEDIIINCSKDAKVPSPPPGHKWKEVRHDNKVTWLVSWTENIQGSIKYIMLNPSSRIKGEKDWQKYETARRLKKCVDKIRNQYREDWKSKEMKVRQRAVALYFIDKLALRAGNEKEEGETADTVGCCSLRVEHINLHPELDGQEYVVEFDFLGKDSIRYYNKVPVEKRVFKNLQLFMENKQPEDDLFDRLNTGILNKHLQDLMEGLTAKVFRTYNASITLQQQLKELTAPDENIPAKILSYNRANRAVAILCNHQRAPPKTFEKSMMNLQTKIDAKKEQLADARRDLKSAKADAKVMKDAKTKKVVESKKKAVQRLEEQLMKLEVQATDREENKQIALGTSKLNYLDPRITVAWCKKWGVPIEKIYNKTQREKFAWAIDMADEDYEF
Procedure, shortened: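 pBR322 at 100 ng with 1.0 unit recombinant human topo I. Incubated 30 min at 37 °C in 35 mM Tris-HCl pH 8.0, 5 mM MgCl2, 72 mM KCl, 0.01% BSA, 2 mM spermidine and 5 mM DTT. Run on 1% agarose in TAE at 100 V for 25 min. EB-stained gel viewed under UV.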

K562 [13] = assay: Induction of apoptosis in human K562 cells assessed as early apoptotic cells at 0.05 uM after 48 hrs by annexin V/PI staining based flow cytometry (reference value: 3.89 %); type: functional
K562 [14] = assay: Induction of apoptosis in human K562 cells assessed as early apoptotic cells at 0.25 uM after 48 hrs by annexin V/PI staining based flow cytometry (reference value: 3.89 %); type: functional
K562 [15] = assay: Induction of apoptosis in human K562 cells assessed as late apoptotic cells at 0.25 uM after 48 hrs by annexin V/PI staining based flow cytometry (reference value: 0.26 %); type: functional
K562 [16] = assay: Induction of apoptosis in human K562 cells assessed as late apoptotic cells at 0.5 uM after 48 hrs by annexin V/PI staining based flow cytometry (reference value: 0.26 %); type: functional

IC50 (K562 [9]): 460 nM | IC50 (NCI-H520): 1030 nM | IC50 (A-375): 160 nM | IC50 (HepG2): 320 nM | IC50 (MCF7): 2550 nM | Kb (Calf thymus DNA): 5.1 ×10⁴ /M | inhibition [12]: Active
Compound: Cc1cccc2c(=O)c3c(NCc4ccncc4)ccc(C(=O)NCCN(C)C)c3[nH]c12
Activity (K562 [1]): 27.06% | Activity (K562 [2]): 7.54% | Activity (K562 [3]): 20.24% | Activity (K562 [4]): Dose-dependent effect | Activity (K562 [5]): Active | Activity (K562 [6]): Active | Activity (K562 [7]): Active | Activity (K562 [8]): Active | IC50 [10]: 2200 nM | IC50 [11]: 1080 nM | Activity (K562 [13]): 8.98% | Activity (K562 [14]): 15.64% | Activity (K562 [15]): 1.08% | Activity (K562 [16]): 2.13%
